The source of these data is ChEMBL document CHEMBL4316650, “Leucinostatin Y: A Peptaibiotic Produced by the Entomoparasitic Fungus Purpureocillium lilacinum 40-H-28” (J Nat Prod, 2019).

Calls of active or inactive are those of the source. The calls are words filed in the database; no cut-off is given here. *1 amine or outer side, *2 acyl side, *3 side chain or, on linkers, in order; H or OH if unused. Where a SMILES comes first, the peptide text is derived from it. [ ]: non-standard residue; d: D form. The star is where a group is joined. ξ: configuration not given here. X1 = CCC(=O)C[C@H](O)C[C@@H](C)C[C@H](N[*:1])C(=O)[*:2]; X3 = CCC(=O)CC(O)CC(C)C[C@H](N[*:1])C(=O)[*:2]; Hexenoyl(2E,4S-Me) = CC[C@H](C)/C=C/C(=O)*; Leu(3R-OH) = CC(C)[C@@H](O)[C@H](N)C(=O)O; NH((S)CH(Me)CH2NMe2) = C[C@@H](CN(C)C)N*; Pro(4S-Me) = C[C@@H]1CN[C@H](C(=O)O)C1; X2 = CCC(C)/C=C/C(=O)*; Aib = CC(C)(N)C(=O)O; βAla = NCCC(=O)O; ξA = CC(N)C(=O)O

Data set [1] concerns PANC-1. The experiment in a line: Cytotoxicity against human PANC1 cells assessed as reduction in cell viability measured after 24 hrs under glucose-deprived condition by MTT assay. Type of data set: functional, cell-based. The method, boiled down: (§1)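 Cells grown at 37 °C, 5% CO2 in DMEM with 10% FBS. 2.5 × 10⁴ cells/well were seeded in DMEM for 24 h, then PBS-washed and switched to fresh DMEM (+glucose) or glucose-deprived medium. Compound exposure was 24 h. MTT at 0.5 mg/mL was added for 4 h at 37 °C, then 20% SDS for 12 h at 37 °C. Absorbance read at 570 nm.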
Background: Tetrazolium dyes change colour on reduction, which living cells bring about.

Data set [2] deals with BXPC-3. Description: Cytotoxicity against human BxPC3 cells assessed as reduction in cell viability measured after 24 hrs in presence of glucose by MTT assay. Type of data set: cell-based. Particulars: bxpc-3, 24 h. The method in brief: as §1
The species named for data set [3] is Homo sapiens. The experiment in a line: Inhibition of mitochondrial ATPase in human PANC1 cells assessed as decrease in oxygen consumption rate in presence of glucose by seahorse XFe96 analyser based assay. The data set is classed as cell-based. The method in brief: (§2)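 Mito stress test on PANC-1 cells: 2 × 10⁴ cells were plated in DMEM overnight. Cells were moved to XF base medium with 1 mM pyruvate and 2 mM GlutaMax, containing 1 g/L glucose (or lacking it for glucose-free runs), then held 30 min at 37 °C without CO2. Injections in order: compound, 1 μM oligomycin, 1 μM FCCP, 0.5 μM rotenone plus 0.5 μM antimycin. OCR and ECAR were taken as mean rates per cycle of 2 min mixing and 3 min acquisition, over 20 or 21 cycles.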

Data set [4] has as its system BXPC-3. Description: Cytotoxicity against human BxPC3 cells assessed as reduction in cell viability measured after 24 hrs under glucose-deprived condition by MTT assay. Type of data set: functional, cell-based. The method, boiled down:
as §1

For data set [5], the system named is PSN1. Description: Cytotoxicity against human PSN1 cells assessed as reduction in cell viability measured after 24 hrs under glucose-deprived condition by MTT assay. The data set is classed as functional, cell-based. The method, boiled down: as §1
The species entered for data set [6] is Homo sapiens. The experiment in a line: Inhibition of mitochondrial ATPase in human PANC1 cells assessed as increase in extracellular acidification rate in presence of glucose by seahorse XFe96 analyser based assay. Type of data set: cell-based. The method, boiled down: as §2
The test system of data set [7] is PANC-1. Description: Cytotoxicity against human PANC1 cells assessed as reduction in cell viability measured after 24 hrs in presence of glucose by MTT assay. Type of data set: cell-based. The settings on record: panc-1, 24 h. The method in brief:
as §1

Data set [8] can be described thus: Cytotoxicity against human PK8 cells assessed as reduction in cell viability measured after 24 hrs in presence of glucose by MTT assay. The data set is classed as cell-based. The method in brief: as §1
In data set [9] the test system is PSN1. The experiment in a line: Cytotoxicity against human PSN1 cells assessed as reduction in cell viability measured after 24 hrs in presence of glucose by MTT assay. The data set is classed as cell-based. Particulars: psn1, 24 h. The method in brief:
as §1

The species entered for data set [10] is Homo sapiens. The experiment in a line: Cytotoxicity against human PK8 cells assessed as reduction in cell viability measured after 24 hrs under glucose-deprived condition by MTT assay. Type of data set: functional, cell-based. The method, boiled down: as §1
Data set [11] is filed under the species Homo sapiens. The experiment in a line: Inhibition of mitochondrial ATPase in human PANC1 cells assessed as decrease in oxygen consumption rate at 0.6 ug/ml in absence of glucose by seahorse XFe96 analyser based assay. The data set is classed as cell-based. The method, boiled down:
as §2

For data set [12], the species on record is Homo sapiens. Description: Inhibition of mitochondrial ATPase in human PANC1 cells assessed as increase in extracellular acidification rate at 0.6 ug/ml in absence of glucose by seahorse XFe96 analyser based assay. The data set is classed as cell-based. The method, boiled down: as §2
The species named for data set [13] is Homo sapiens. Description: Inhibition of mitochondrial ATPase in human PANC1 cells assessed as decrease in oxygen consumption rate at 0.6 ug/ml in presence of glucose by seahorse XFe96 analyser based assay. Type of data set: cell-based. The method, boiled down:
as §2

The species entered for data set [14] is Homo sapiens. Description: Inhibition of mitochondrial ATPase in human PANC1 cells assessed as increase in extracellular acidification rate at 0.6 ug/ml in presence of glucose by seahorse XFe96 analyser based assay. Type of data set: cell-based. The method, boiled down:
as §2

Consider `CCC(=O)CC(O)CC(C)C[C@H](NC(=O)[C@@H]1C[C@H](C)CN1C(=O)/C=C/C(C)CC)C(=O)N[C@H](C(=O)NC(C)(C)C(=O)N[C@@H](CC(C)C)C(=O)N[C@@H](CC(C)C)C(=O)NC(C)(C)C(=O)NC(C)(C)C(=O)NCCC(=O)NC(C)C(=O)O)[C@H](O)C(C)C` (stereo partly drawn) (X2-[Pro(4S-Me)][X3][Leu(3R-OH)][Aib]LL[Aib][Aib][βAla][ξA]-OH), for which the result in the data set with PANC-1 [1], in the data set with BXPC-3 [4], in the data set with PSN1 [5] and in the data set filed under Homo sapiens [10] was inactive. Further, the Activity result (in the data set on BXPC-3 [2]; in the data set on PANC-1 [7]; in data set [8]; with PSN1 [9]) was “Non-Toxic” throughout. For the same compound, the inhibition entry in the data set filed under Homo sapiens [3] and in the data set listed under Homo sapiens [6] was “inactive” each time.

On to `CCC(=O)C[C@H](O)C[C@@H](C)C[C@H](NC(=O)[C@@H]1C[C@H](C)CN1C(=O)/C=C/[C@@H](C)CC)C(=O)N[C@H](C(=O)NC(C)(C)C(=O)N[C@@H](CC(C)C)C(=O)N[C@@H](CC(C)C)C(=O)NC(C)(C)C(=O)NC(C)(C)C(=O)NCCC(=O)N[C@@H](C)CN(C)C)[C@H](O)C(C)C` ({Hexenoyl(2E,4S-Me)}-[Pro(4S-Me)][X1][Leu(3R-OH)][Aib]LL[Aib][Aib][βAla]-{NH((S)CH(Me)CH2NMe2)}), for which the inhibition result in the data set filed under Homo sapiens [11], in the data set listed under Homo sapiens [3], in the data set filed under Homo sapiens [6], in the data set listed under Homo sapiens [13] and in the data set filed under Homo sapiens [14] was “Active” in each case. The result with PANC-1 [1], in the data set with BXPC-3 [4], with PSN1 [5] and in the data set listed under Homo sapiens [10] was Active. Also, the Activity entry (in the data set with BXPC-3 [2]; in data set [8]; with PSN1 [9]) was “Non-Toxic” in each case. Further, in the data set filed under Homo sapiens [12], the inhibition result is “inactive”.
